SMILES strings stand for the structures. Several values for one entry are separate records, joined by “and”; a condition that tells them apart may be missing. Equal entries are not always repeated.

This assay has as its target GluA2 LBD (S1S2J, rat GluA2-flop subunit, N754S) (Rattus norvegicus, UniProt P19491, DEL528-650/N775S/S652T/V651G). It counts as biochemical. In short, it runs like this: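 Trypsin-detagged LBD (residues N392-K506/P632-S775, GT linker) from E. coli Origami B(DE3), purified by ion exchange and sizing. Protein 0.017–0.1 mM in 10 mM glutamate, 25 mM NaCl, 25 mM Tris-Cl pH 7, with modulator from DMSO (1 µL per 30 µL); kept at 4 °C; synchrotron SAXS. Dimer fraction fit with monomer/dimer form factors (1FTJ); EC50 from dimerization curves; constants from simultaneous one- or two-site equilibrium fits.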

The term EC50 denotes the midpoint of the concentration-response curve. Low readings indicate an effect from little substance, high ones a need for much substance. The term Kd denotes the concentration at which binding is half-saturated. Read a low Kd as a tighter complex. On to `NS(=O)(=O)c1cc2c(cc1Cl)NC(C1CC3C=CC1C3)NS2(=O)=O` (centres unmarked) [CYTZ, cyclothiazide], for which the concentration giving a half-maximal response (EC50) lay in the range of 0.1 to 0.2 mM and the Kd was ~5 µM. Besides, the “fold lower EC50 for dimerization than HFMZ” value (CYTZ vs HFMZ) came to 20 ×. Moreover, the “fold lower EC50 for dimerization than TCMZ” value (CYTZ vs TCMZ) came out at 10 ×.
On to `NS(=O)(=O)c1cc2c(cc1C(F)(F)F)NCNS2(=O)=O` [HFMZ, hydroflumethiazide], for which the half-maximal effective concentration (EC50) fell in the range of 2 to 5 mM and the Kd is ~5 µM.
Consider `NS(=O)(=O)c1cc2c(cc1Cl)NC(C(Cl)Cl)NS2(=O)=O` (centres unmarked) [TCMZ, trichlormethiazide], for which the EC50 fell in the range of 1 to 2 mM; the Kd was 46.8 µM and ~50 µM.

Source of the values: publication PMC3947009 (ACS Chemical Biology, 2013).
